Screens from PubChem.
Efflux pump inh: antifungal efflux pump inhibition, Nile Red retention; S. cerevisiae Candida pump triplex; inhibition, % at 10 µM; actives 0.44% (n = 330,000);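 active = plate passing quality check with inhibition over a set limit, or well fluorescence over plate mean plus 4 SD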;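 note: Nile Red retained in pooled yeast measured as flow cytometry median fluorescence; 0% = buffer negative control and 100% = Enniatin B positive control; higher means more Nile Red kept so more efflux inhibition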
ABCB1 inh: blocks JC-1 efflux by human ABCB1 transporter | P08183 | CCRF-Adr cells, flow cytometry | inhibition, % at 6.6 µM | actives 0.067% (n = 190,000); in the data active = inhibition above about 40%;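 note: 0% = vehicle and 100% = reference inhibitor; higher value means more JC-1 retained so stronger ABCB1 efflux block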
Target sequence (P08183 whole entry, looked up): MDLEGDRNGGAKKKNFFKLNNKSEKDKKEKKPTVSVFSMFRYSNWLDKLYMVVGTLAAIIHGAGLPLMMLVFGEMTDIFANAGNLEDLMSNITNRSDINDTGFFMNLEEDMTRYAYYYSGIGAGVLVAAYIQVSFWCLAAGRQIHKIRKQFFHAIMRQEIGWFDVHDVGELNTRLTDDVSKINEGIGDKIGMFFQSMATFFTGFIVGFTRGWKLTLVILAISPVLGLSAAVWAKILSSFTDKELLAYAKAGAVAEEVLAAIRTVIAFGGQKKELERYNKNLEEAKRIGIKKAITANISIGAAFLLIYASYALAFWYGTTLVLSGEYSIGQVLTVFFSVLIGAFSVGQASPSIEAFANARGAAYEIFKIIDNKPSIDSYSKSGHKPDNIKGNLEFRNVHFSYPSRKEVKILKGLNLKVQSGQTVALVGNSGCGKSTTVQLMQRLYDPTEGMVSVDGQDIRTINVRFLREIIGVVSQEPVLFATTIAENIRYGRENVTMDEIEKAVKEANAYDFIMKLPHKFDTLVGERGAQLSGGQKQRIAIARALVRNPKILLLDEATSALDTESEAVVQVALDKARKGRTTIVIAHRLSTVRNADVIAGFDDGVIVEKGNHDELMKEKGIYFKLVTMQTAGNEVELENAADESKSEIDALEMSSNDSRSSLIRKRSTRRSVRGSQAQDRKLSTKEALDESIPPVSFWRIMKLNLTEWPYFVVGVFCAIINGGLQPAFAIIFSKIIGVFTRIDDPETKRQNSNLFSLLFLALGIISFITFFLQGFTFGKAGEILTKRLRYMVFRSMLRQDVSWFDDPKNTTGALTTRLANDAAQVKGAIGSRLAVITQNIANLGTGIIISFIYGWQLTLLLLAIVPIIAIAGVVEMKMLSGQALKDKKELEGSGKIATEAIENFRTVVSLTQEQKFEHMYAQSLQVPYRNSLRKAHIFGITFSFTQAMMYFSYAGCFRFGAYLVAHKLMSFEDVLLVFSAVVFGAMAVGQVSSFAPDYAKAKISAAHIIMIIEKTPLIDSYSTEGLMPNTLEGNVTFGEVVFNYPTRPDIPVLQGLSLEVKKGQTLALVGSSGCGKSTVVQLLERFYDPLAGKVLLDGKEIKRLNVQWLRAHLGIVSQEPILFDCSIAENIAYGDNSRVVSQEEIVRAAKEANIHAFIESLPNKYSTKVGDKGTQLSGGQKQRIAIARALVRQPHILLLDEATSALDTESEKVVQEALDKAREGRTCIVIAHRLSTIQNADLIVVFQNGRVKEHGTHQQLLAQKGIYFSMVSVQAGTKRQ
MEKK3 PB1 HTS: modulators (inhibitors or enhancers) of MEK5 binding to human MEKK3 PB1 domain; bead-based flow cytometry, Alexa488-MEK5 binding to MEKK3; actives lie on both sides; 0 = blocked by unlabeled MEK5, 100 = vehicle; binding response (% of control), % at 10 µM; actives 1.4% (n = 290,000); AID 1529;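 active = binding response more than 3 SD above or below the average of its plate-row segment, actives on both sides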;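 note: Alexa488 bead fluorescence after subtracting the streptavidin-only scavenger bead signal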
MEKK2mut PB1 HTS: signal of MEK5 binding to mutant human MEKK2 PB1 domain; bead flow cytometry, Alexa488-MEK5 binding to MEKK2 mutant; percent response, % at 10 µM; actives 0.35% (n = 290,000); AID 1530; in the data active = percent response above about 24%, passing the limit was not always enough
MEKK2wt PB1 HTS: raises or lowers MEK5 binding to wildtype human MEKK2 PB1 domain | Q9Y2U5 | bead flow cytometry, Alexa488-MEK5 binding to MEKK2 WT; actives lie on both sides | binding response (% of control), % at 10 µM | actives 1.1% (n = 290,000) | AID 1531; in the data active = binding response below about 67% or above about 130%
ABCG2 inh: human ABCG2 inhibition, ABCB1 as counter-screen. Q9UNQ0. IgMXP3 cells, JC-1 efflux, flow cytometry. inhibition, % at 6.6 µM. actives 0.1% (n = 190,000). AID 1325;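 active = inhibition above 80%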;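 note: 0% = DMSO and 100% = nicardipine control wells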
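Test system: ABCG2 IgMXP3 and barcoded ABCB1 CCRF-Adr cell mix; Schedule: cells with compound and JC-1, 10 min at 25 °C, rotating, no wash; Technique: flow cytometry of retained JC-1 fluorescence; Measure: % inhibition of efflux relative to nicardipine and DMSO; Controls: nicardipine high and DMSO low controls.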
MEKK2wt confirm: raises or lowers MEK5 binding to wildtype human MEKK2, retest; actives 2.4% (n = 5,900); binding response (% of control), % at 10 µM; shares compounds with MEKK3 PB1 HTS; bead flow cytometry, Alexa488-MEK5 binding to MEKK2 WT; actives lie on both sides; in the data active = binding response below about 16% or above about 210%; inactive = in between
MEKK2mut-MEK5: signal of MEK5 binding to mutant human MEKK2, retest. percent response, % at 10 µM. shares compounds with MEKK3 PB1 HTS. bead flow cytometry, Alexa488-MEK5 binding to MEKK2 mutant. AID 1893. actives 2% (n = 5,900); in the data active = percent response mostly above about 71%, no sharp cut-off; inactive = mostly below about 38%;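 note: higher means compound restores mutant binding toward wildtype level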
MEKK3 confirm: MEKK3-MEK5 PB1 inhibition, single concentration confirmation. shares compounds with MEKK3 PB1 HTS. bead flow cytometry, Alexa488-MEK5 binding to MEKK3; active compounds read low. binding response (% of control), % at 10 µM. actives 1.8% (n = 5,900);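 active = binding response below 72% of control, or above a set upper limit, though filed actives all read lower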;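 note: 100% = DMSO only wells and 0% = binding blocked by excess unlabeled MEK5; lower values mean stronger disruption of MEK5 binding to MEKK3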
The depositor's hits bear a star; [ ] = dose if it differs, or a comment. Sampled rows, rich in hits. Any-hit rate of the full collection: about 2.5%.

Results for CC(=O)c1ccc(OCCCC(=O)N2CCN(S(=O)(=O)c3ccc(C(C)C)cc3)CC2)cc1 ?
Efflux pump inh: 0.0

Results for O=C(O)CCCn1c(O)c(C=C2N=c3ccccc3=N2)sc1=S ?
Efflux pump inh: -0.1; MEKK3 PB1 HTS: 81.0; MEKK2mut PB1 HTS: -8.0; MEKK2wt PB1 HTS: 77.0

What do the screens show for `N#Cc1c(-c2cccnc2)cc(-c2ccccc2)nc1N`?
Efflux pump inh: 0.0; MEKK3 PB1 HTS: 129.0*; MEKK2mut PB1 HTS: 21.0; MEKK2wt PB1 HTS: 111.0; MEKK2wt confirm: 97.0; MEKK2mut-MEK5: -3.0; MEKK3 confirm: 100.0

Results for CCCCN(C(=O)c1cc2ccccc2o1)c1c(N)n(CCC)c(=O)[nH]c1=O ?
Efflux pump inh: -0.1; ABCB1 inh: 0.4; MEKK3 PB1 HTS: 99.0; MEKK2mut PB1 HTS: 4.0; MEKK2wt PB1 HTS: 91.0; ABCG2 inh: 5.7

How did CCC(C)c1ccccc1N1CC(C(=O)N(C)CC(=O)Nc2cccc(F)c2)CC1=O (stereo not drawn) do in these assays?
Efflux pump inh: -0.1

What do the screens show for `CN(C)CCn1cnc2c(c1=N)C(c1ccccc1)c1ccc3ccccc3c1O2` (stereo not drawn)?
Efflux pump inh: 0.1; MEKK3 PB1 HTS: 106.0; MEKK2mut PB1 HTS: 17.0; MEKK2wt PB1 HTS: 142.0*; MEKK2wt confirm: 149.0; MEKK2mut-MEK5: 23.0; MEKK3 confirm: 99.0

How did O=C(CCC(=O)c1ccc(F)cc1)OCc1nnc(-c2ccc([N+](=O)[O-])cc2)o1 do in these assays?
Efflux pump inh: -0.1

What do the screens show for `COc1cc(/C=C2\SC(=S)N(N3CCOCC3)C2=O)cc(OC)c1OC`?
Efflux pump inh: -0.1; ABCB1 inh: -0.4; MEKK3 PB1 HTS: 141.0*; MEKK2mut PB1 HTS: -1.0; MEKK2wt PB1 HTS: 91.0; ABCG2 inh: -1.3; MEKK2wt confirm: 100.0; MEKK2mut-MEK5: -1.0; MEKK3 confirm: 104.0

Results for CC(NC(=O)C(=O)NCCC1=CCCCC1)c1ccccc1 (stereo not drawn) ?
Efflux pump inh: 0.1; ABCB1 inh: 0.1; MEKK3 PB1 HTS: 139.0*; MEKK2mut PB1 HTS: 0.0; MEKK2wt PB1 HTS: 105.0; ABCG2 inh: -0.8; MEKK2wt confirm: 98.0; MEKK2mut-MEK5: -2.0; MEKK3 confirm: 98.0

Results for COc1ccc(/C=N/NC(=O)c2[nH]c3ccc(Br)cc3c2-c2ccccc2)cc1 ?
Efflux pump inh: 0.0; ABCB1 inh: 0.1; MEKK3 PB1 HTS: 147.0*; MEKK2mut PB1 HTS: 0.0; MEKK2wt PB1 HTS: 103.0; ABCG2 inh: 11.5; MEKK2wt confirm: 96.0; MEKK2mut-MEK5: -7.0; MEKK3 confirm: 101.0

How did O=c1c2ccccc2c(C=NC2CCN(Cc3ccccc3)CC2)c(O)n1Cc1ccc2c(c1)OCO2 do in these assays?
Efflux pump inh: 0.1; ABCB1 inh: 4.4; MEKK3 PB1 HTS: 101.0; MEKK2mut PB1 HTS: 18.0; MEKK2wt PB1 HTS: 154.0*; ABCG2 inh: 8.3; MEKK2wt confirm: 156.0; MEKK2mut-MEK5: 20.0; MEKK3 confirm: 96.0

What do the screens show for `COc1ccc(OCC(=O)Nc2ccc(C(=O)Nc3ccccc3C(=O)O)cc2)cc1`?
Efflux pump inh: -0.1; MEKK3 PB1 HTS: 104.0; MEKK2mut PB1 HTS: 3.0; MEKK2wt PB1 HTS: 103.0

How did O=C(NCCN1CCCCCC1)c1ccc(CS(=O)(=O)c2ccc(Br)cc2)o1 do in these assays?
Efflux pump inh: -0.4; ABCB1 inh: 0.4; MEKK3 PB1 HTS: 99.0; MEKK2mut PB1 HTS: 26.0*; MEKK2wt PB1 HTS: 169.0*; ABCG2 inh: 1.5; MEKK2wt confirm: 183.0; MEKK2mut-MEK5: 59.0; MEKK3 confirm: 113.0

Results for Cc1ccc(NC(=S)NNC(=S)Nc2cccc(C(F)(F)F)c2)cc1 ?
Efflux pump inh: -0.1; MEKK3 PB1 HTS: 107.0; MEKK2mut PB1 HTS: 4.0; MEKK2wt PB1 HTS: 117.0

How did Nc1ccc(Sc2nnnn2-c2ccccc2)c(Cl)c1 do in these assays?
Efflux pump inh: 0.1; ABCB1 inh: 0.0; MEKK3 PB1 HTS: 1.0*[inhibitor]; MEKK2mut PB1 HTS: -26.0; MEKK2wt PB1 HTS: -3.0*[inhibitor]; ABCG2 inh: 0.2; MEKK2wt confirm: 100.0; MEKK2mut-MEK5: -2.0; MEKK3 confirm: 102.0

What do the screens show for `COc1cc(-c2csc(CCn3nc(C)cc3C)n2)cc(OC)c1OC`?
Efflux pump inh: 0.1; ABCB1 inh: 0.9; MEKK3 PB1 HTS: 122.0; MEKK2mut PB1 HTS: active; ABCG2 inh: 51.2; MEKK2wt confirm: 99.0; MEKK2mut-MEK5: -3.0; MEKK3 confirm: 97.0

How did Cc1ccc(N(C(=O)CNC(=O)c2ccco2)C(C(=O)NC2CCCCC2)c2ccncc2)c(C)c1 (stereo not drawn) do in these assays?
Efflux pump inh: -0.1; MEKK3 PB1 HTS: 99.0; MEKK2mut PB1 HTS: -4.0; MEKK2wt PB1 HTS: 94.0
